Data set [1] relates to Rattus norvegicus. Briefly: Antiplatelet activity in Wistar rat assessed as inhibition of ADP-induced platelet aggregation at 3 mg/kg, po measured after 2 hrs by Born's method. It is filed as functional. More on the design: scale not given: the % may be the effect or the level left. In outline: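 Oral dosing at 3 mg/kg, CMC as vehicle, groups of 10 rats. At 2 h the rats were anesthetized with pentobarbital sodium and blood was drawn from the abdominal aorta. Ex vivo aggregation was induced with ADP 1.2 μM and read on an aggregometer (Born's method). Values are mean ± SD, n = 10, statistics versus vehicle.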

In data set [2] the test system is Rattus norvegicus. As to the kind of experiment: AUC (0 to infinity) in Sprague-Dawley rat […] at 24 umol/kg, po. It is filed as ADME, organism-based, Plasma. Set-up: dose 24 umol/kg, route oral, time infinity. The settings on record: in vivo.
Data set [3] concerns Liver microsomes. Briefly: Drug metabolism in rat liver microsomes assessed as NADPH-dependent active metabolite glutathione adducts 2 formation at 20 uM after 30 mins by LC-MS/MS analysis. Particulars: 0.5 h; call rule not given here. It is filed as ADME, Microsome. In short, it runs like this:
(§1)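 Pooled SD rat liver microsomes (1.0 mg/mL protein) with compound 20 μM (diluted from 10 mM DMSO stock), NADPH 1.0 mM and glutathione 10 mM in 100 mM potassium phosphate pH 7.4. Incubated 30 min at 37 °C; controls lacked NADPH. Quenched with ice-cold 10% TCA and centrifuged. Supernatant analysed by LC-MS/MS (phenyl column, positive ESI), monitoring AMGS adducts at m/z 661 (SIM).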
In general terms: Liver microsomes are vesicles of endoplasmic reticulum, rich in cytochrome P450 enzymes.

For data set [4], the system named is Rattus norvegicus. As to the kind of experiment: Tmax in Sprague-Dawley rat assessed as clopidogrel thioacetate level at 24 umol/kg, po. It is filed as ADME, organism-based. Particulars: in vivo.
The nature of data set [5]: Toxicity in beagle dog assessed as maximum tolerated dose. It is filed as organism-based, Canis lupus familiaris. The settings on record: in vivo. In outline:
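Single-dose oral study in beagle dogs, run in a GLP laboratory. Both the no-observed-adverse-effect level and the maximal tolerated dose were determined.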

Data set [6] deals with Liver microsomes. Briefly: Drug metabolism in rat liver microsomes assessed as NADPH-dependent active metabolite glutathione adducts 3 formation at 20 uM after 30 mins by LC-MS/MS analysis. It is filed as ADME, Microsome. The settings on record: 0.5 h. In short, it runs like this: as §1
For data set [7], the system named is Rattus norvegicus. As to the kind of experiment: Half life in Sprague-Dawley rat assessed as clopidogrel thioacetate level at 24 umol/kg, po. It is filed as ADME, organism-based. The settings on record: in vivo.
Data set [8] has as its system Mus musculus. As to the kind of experiment: Toxicity in mouse assessed as mortality at 5000 mg/kg, po measured after 14 days. Particulars: in vivo, 336 h. Set-up: dose 5000 mg/kg, route oral. It is filed as organism-based. In outline: (§2)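 Single-dose study in a GLP laboratory. Deaths were recorded, and the liver and other organs were assessed for injury or adverse effects.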

Data set [9] relates to Mus musculus. As to the kind of experiment: Toxicity in mouse assessed as tissue injury at 5000 mg/kg, po measured after 14 days. It is filed as organism-based. More on the design: dose 5000 mg/kg, route oral. The settings on record: in vivo, 336 h. In outline:
as §2

For data set [10], the system named is Liver microsomes. Briefly: Drug metabolism in rat liver microsomes assessed as NADPH-dependent active metabolite glutathione adducts formation at 20 uM after 30 mins by LC-MS/MS analysis in presence of NADPH and GSH. It is filed as ADME, Microsome. The settings on record: 0.5 h. In outline:
as §1

Data set [11] deals with Mus musculus. Briefly: Toxicity in mouse assessed as liver injury at 5000 mg/kg, po measured after 14 days. It is filed as organism-based. Set-up: dose 5000 mg/kg, route oral. Particulars: in vivo, 336 h. In outline:
as §2

The subject of data set [12] is Liver microsomes. Briefly: Drug metabolism in rat liver microsomes assessed as NADPH-dependent active metabolite glutathione adducts 1 formation at 20 uM after 30 mins by LC-MS/MS analysis. It is filed as ADME, Microsome. Particulars: 0.5 h. In short, it runs like this:
as §1

Data set [13] deals with Liver microsomes. As to the kind of experiment: Drug metabolism in rat liver microsomes assessed as NADPH-dependent active metabolite glutathione adducts 4 formation at 20 uM after 30 mins by LC-MS/MS analysis. It is filed as ADME, Microsome. The settings on record: 0.5 h. In short, it runs like this: as §1
Data set [14] can be described thus: Toxicity in beagle dog assessed as no-observed adverse effect level. It is filed as organism-based, Canis lupus familiaris. Particulars: in vivo.
Data set [15] has as its system Rattus norvegicus. As to the kind of experiment: Cmax in Sprague-Dawley rat assessed as clopidogrel thioacetate level at 24 umol/kg, po. It is filed as ADME, organism-based. The settings on record: in vivo. More on the design: dose 24 umol/kg, route oral.

Each structure is given as a SMILES string.

`COC(=O)[C@H](c1ccccc1Cl)N1CCc2sccc2C1.O=S(=O)(O)O` [CLOPIDOGREL BISULFATE]: in data set [1], the Activity is 73.7%.
For `CCOC(=O)Oc1cc2c(s1)CCN([C@H](C(=O)OC)c1ccccc1Cl)C2`, the Activity in [1] stood at 53%.
As to `COC(=O)[C@H](c1ccccc1Cl)N1CCc2sc(OC(=O)OCC(C)C)cc2C1`, in data set [1], the Activity amounted to 65.6%.
On the same count and under the same terms, in the case of `CCC(C)(C)C(=O)Oc1cc2c(s1)CCN([C@H](C(=O)OC)c1ccccc1Cl)C2` it was 70%.
`COC(=O)[C@@H](c1ccccc1Cl)N1CCc2sc(OC(C)=O)cc2C1`: the Activity in data set [1] stood at 68.4%.
What is called AUC is the area under the concentration-time curve, a measure of exposure. For orientation: Tmax means the time at which the peak concentration occurs. Usually MTD stands for the largest dose that counted as tolerated. By NOAEL is commonly meant the highest dose or exposure tested at which no adverse effect was seen. What is called Cmax is the peak of the concentration-time curve. The compound `COC(=O)[C@H](c1ccccc1Cl)N1CCc2sc(OC(C)=O)cc2C1` [SUMECIGREL] had an exposure (AUC) in data set [2] of 211 ng·h/mL. Further, the Drug metabolism entry in [3], in data set [6], in [10], in data set [12] and in data set [13] was “Active” each time. Besides, in [4], the Tmax amounted to 1.17 h. In addition, in data set [5], the MTD was more than 2000 mg/kg. In addition, in [7], the t1/2 came out at 2.19 h. Moreover, the Activity result in [8] was “Non-toxic”; in data set [9] it was “Non-toxic”; in [1] it was 34.6%; in data set [11], “Toxic”. For the same compound, the NOAEL in data set [14] came to 300 mg/kg. The Cmax in data set [15] came to 67.2 ng/mL.
As to `COC(=O)[C@H](c1ccccc1Cl)N1CCc2sc(OC(=O)OCc3ccccc3)cc2C1`, the Activity in [1] was determined as 72.2%.
In the case of `COC(=O)C(c1ccccc1Cl)N1CCc2sc(OC(C)=O)cc2C1` (racemic), the Activity in [1] is given as 63.7%.
Take `COC(=O)[C@H](c1ccccc1F)N1CCc2sc(OC(C)=O)cc2C1`: the Activity in [1] was found to be 62.9%.
Take `COC(=O)[C@H](c1ccccc1Cl)N1CCc2sc(OC(=O)COc3ccccc3)cc2C1`: the Activity in data set [1] is given as 75.4%.
Turning to `COC(=O)[C@H](c1ccccc1)N1CCc2sc(OC(C)=O)cc2C1`, the Activity in data set [1] came out at 81.1%.
Turning to `CCCC(=O)Oc1cc2c(s1)CCN([C@H](C(=O)OC)c1ccccc1Cl)C2`, in [1], the Activity worked out at 52.8%.
Same read-out and setting: the value for `CC(=O)Oc1cc2c(s1)CCN(C(C(=O)C1CC1)c1ccccc1F)C2` (stereo not given) [PRASUGREL] was 32.1%; that for `COC(=O)[C@H](c1ccccc1Cl)N1CCc2sc(OC(=O)c3ccccc3OC(C)=O)cc2C1` was 77.9%; that for `COC(=O)[C@H](c1ccccc1Cl)N1CCC2SC(=O)C=C2C1` (stereo not given in full) [CLOPIDOGREL THIOLACTONE] was 48.6%.
Consider `COC(=O)[C@H](c1ccccc1Cl)N1CCc2sc(OC(=O)c3cccnc3)cc2C1`, for which the Activity in data set [1] came to 45.1%.
As to `COC(=O)[C@H](c1ccccc1Cl)N1CCc2sc(OC(=O)c3ccc([N+](=O)[O-])cc3)cc2C1`, the Activity in data set [1] turned out to be 75.6%.
`COC(=O)[C@H](c1ccccc1Cl)N1CCc2sc(OC(=O)Cc3ccccc3)cc2C1`: the Activity in data set [1] is on record as 53.8%.
As for `COC(=O)[C@H](c1ccccc1Cl)N1CCc2sc(OC(=O)N(C)C)cc2C1`, in data set [1], the Activity amounted to 67.7%.
Take `COC(=O)[C@H](c1ccccc1Cl)N1CCc2sc(OC(=O)C(C)(C)C)cc2C1`: the Activity in data set [1] is on record as 63.4%.
Consider `COC(=O)[C@H](c1ccccc1Cl)N1CCc2sc(OC(=O)N3CCCC3)cc2C1`, for which the Activity in [1] is 80.9%.
On to `COC(=O)[C@H](c1ccccc1Cl)N1CCc2sc(OC(=O)c3ccc(OC)cc3)cc2C1`, for which the Activity in data set [1] is given as 82.6%.
Turning to `COC(=O)[C@H](c1ccccc1Cl)N1CCc2sc(OC(=O)c3ccccc3)cc2C1`, the Activity in [1] stood at 60.1%.
Regarding `COC(=O)Oc1cc2c(s1)CCN([C@H](C(=O)OC)c1ccccc1Cl)C2`, the Activity in data set [1] was 38.6%.
With `COC(=O)[C@H](c1ccccc1Cl)N1CCc2sc(OC(=O)OC(C)C)cc2C1`, the Activity in [1] is reported as 50.2%.
As to `CCC(=O)Oc1cc2c(s1)CCN([C@H](C(=O)OC)c1ccccc1Cl)C2`, the Activity in data set [1] is listed as 46.7%.
On the same count and under the same terms, the value for `COC(=O)[C@H](c1ccccc1Cl)N1CCc2sc(OC(=O)/C=C/c3ccccc3)cc2C1` was 84.7%.
In data set [2], `COC(=O)[C@H](c1ccccc1Cl)N1CCc2sccc2C1` [CLOPIDOGREL] registered an area under the curve (AUC) of 32.2 ng·h/mL. The Drug metabolism result in [3], in data set [6], in data set [10], in data set [12] and in data set [13] was “Active” throughout. Further, in [4], the Tmax came to 0.583 h. Besides, the t1/2 in data set [7] turned out to be 2.48 h. In addition, the highest concentration (Cmax) in [15] came out at 6.93 ng/mL.

The values above are taken from ChEMBL document CHEMBL2040847, “Overcoming clopidogrel resistance: discovery of vicagrel as a highly potent and orally bioavailable antiplatelet agent” (J Med Chem, 2012).
